Jurkat viability = cytotoxic compounds reducing Jurkat cell viability. Jurkat E6.1 viability, ATP luminescence, 48 h. inhibition, % at 4 µM. 56,000 compounds, 1.2% hits;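 active means inhibition above the mean inhibition of all tested compounds plus 3 SD, cut at about 28% in these data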
Ecoli tolC = blocks growth of E. coli BW25113 tolC mutant. OD615. growth inhibition, % at 10 µM (by protocol). 65,000 compounds, 2.2% hits;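 active means growth inhibition at or above a cutoff equal to the mean over every tested compound plus 3 SD, cut at about 60% in these data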;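 further: growth measured after 20 h incubation at 37 °C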
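System: E. coli ΔtolC::kan strain BW25113; Buffer or medium: LB broth supplemented with 50 µg/mL kanamycin; Compound: 10 µM final, single dose; Incubation: bacterial growth with compound for 20 h at 37 °C; Signal: A615 absorbance measurement; Evaluation: growth inhibition in percent.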
Fibroblast inh = blocks proliferation of human lung fibroblasts. LL 47 human lung fibroblast viability, ATP luminescence; hits give low values. viability, % at 10 µM. 85,000 compounds, 1.1% hits. AID 719;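 active means viability at or below 50% in the single dose screen; inactive means viability above 50%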;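 further: compound exposure lasted 72 h before the ATP readout; 100% = median luminescence of untreated cell-only wells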
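Material: human LL 47 lung fibroblast cells; quantity: 1,150 cells/well; medium: IMEM plus 15% FBS; doses: 0.1% DMSO in all compound wells; timing: overnight attachment after seeding, then 72 h compound exposure at 37 °C; detection: CellTiter-Glo luminescence; measure: % viability of median cell-only signal; controls: cell-only wells, no compound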
Ecoli WT expand = growth inhibitors of E. coli BW25113 wild type | OD600 absorbance | growth inhibition, % at 100 µM | 98,000 compounds, 0.15% hits;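 active means growth inhibition above about 50% at one test dose, limit read from the data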;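 further: growth measured after 20 h incubation at 37 °C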
H69AR inhibit = blocks growth of human H69AR lung tumor cells. H69AR lung tumor viability, ATP luminescence, 72 h; hits give low values. viability, % at 10 µM. 85,000 compounds, 6% hits. AID 598;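 active means viability at or below 40%; inactive means viability above 40%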;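 further: multidrug resistant small cell line overexpressing MRP-1 efflux transporter; 100% = mean luminescence of untreated control wells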
HUVEC prolif 384 = human endothelial cell proliferation inhibition; HUVEC proliferation, CellTiter-Glo luminescence, 72 h; hits give low values; viability, % at 10 µM (by protocol); AID 648; 86,000 compounds, 1.1% hits;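 active means viability at or below 30%; inactive means viability above 30%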;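 further: 100% = median luminescence of DMSO-only cell control wells on each plate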
* hit, by the source's call. Most compounds without a hit are left out; they make up all but 6.4% or so of the library.

Results for COc1cc2c(cc1NC(=O)CSc1nnc(Cc3cccs3)n1C)oc1ccccc12 ?
Jurkat viability: 8; Ecoli tolC: 50; Fibroblast inh: 94; Ecoli WT expand: -4; H69AR inhibit: 3.9*; HUVEC prolif 384: 58

What do the screens show for `COc1ccc2[nH]c3c(N4CCN(Cc5ccc6c(c5)OCO6)CC4)ncnc3c2c1`?
Ecoli tolC: 7; Fibroblast inh: 90; Ecoli WT expand: -5; H69AR inhibit: 49; HUVEC prolif 384: 54

Results for Cc1cc(OCCCCCNCCO)cc(C)c1Cl ?
Jurkat viability: 1; Ecoli tolC: 5; Fibroblast inh: 75; Ecoli WT expand: 26; H69AR inhibit: 37*; HUVEC prolif 384: 73

How did CCSc1cc(C2C(C(=O)OC)=C(C)NC3=C2C(=O)CCC3)c(C)o1 (configuration not stated) do in these assays?
Jurkat viability: -7; Ecoli tolC: 6; Ecoli WT expand: 0

Results for CCOC(=O)c1c(N2C(=O)Nc3cc(Cl)c(Cl)cc3N2O)sc2c1CCCCC2 ?
Ecoli WT expand: -5

Results for COc1ccccc1NC(=O)C1C2C=CC(O2)C1C(=O)O (configuration not stated) ?
Jurkat viability: 0; Ecoli tolC: -19; Fibroblast inh: 50*; Ecoli WT expand: 0; H69AR inhibit: 93; HUVEC prolif 384: 92

What do the screens show for `N#Cc1cc(Oc2cccc3cccnc23)c(-n2nnc3ccccc32)cc1C#N`?
Ecoli tolC: 11; Fibroblast inh: 84; Ecoli WT expand: -10; H69AR inhibit: 18*; HUVEC prolif 384: 72

What do the screens show for `CCn1c(-c2ccccc2Cl)nn(CC(=O)Nc2cc(Cl)ccc2Cl)c1=S`?
Ecoli WT expand: 0

How did CCOc1ccc(OCC)c(NC(=O)C2CCCN(S(=O)(=O)c3c(C)noc3C)C2)c1 (configuration not stated) do in these assays?
Jurkat viability: -6; Ecoli tolC: -8; Fibroblast inh: 82; Ecoli WT expand: -7; H69AR inhibit: 19*; HUVEC prolif 384: 78

Results for Cc1cc(N2CCN(c3cccc(C(F)(F)F)c3)CC2)n2ncnc2n1 ?
Jurkat viability: -7; Ecoli tolC: -9; Fibroblast inh: 95; Ecoli WT expand: 2; H69AR inhibit: 74; HUVEC prolif 384: 89

What do the screens show for `CCOC(=O)c1c(N)sc2c(OC)c(Br)ccc12`?
Jurkat viability: 4; Ecoli tolC: 100*; Fibroblast inh: 96; Ecoli WT expand: 4; H69AR inhibit: 78; HUVEC prolif 384: 27*

How did Cc1nccn1-c1cc(C(C)C)c(C#N)c2nc3ccccc3n12 do in these assays?
Ecoli tolC: 9; Fibroblast inh: 100; H69AR inhibit: 84; HUVEC prolif 384: 93

Results for Cn1c(=O)c2c(nc(N3CCN(Cc4ccccc4)CC3)n2CC(=O)c2ccccc2)n(C)c1=O ?
Ecoli tolC: 12; Fibroblast inh: 93; H69AR inhibit: 32*; HUVEC prolif 384: 92

What do the screens show for `O=C(O)CCC(=O)OCC1CCCO1` (configuration not stated)?
Jurkat viability: -10; Ecoli tolC: -15; Fibroblast inh: 101; Ecoli WT expand: 0; H69AR inhibit: 88; HUVEC prolif 384: 92

How did CCOC(=O)c1[nH]c2ccccc2c1N=CN(CC)CC do in these assays?
Ecoli tolC: 2; Fibroblast inh: 87; Ecoli WT expand: -1; H69AR inhibit: 97; HUVEC prolif 384: 105

How did Oc1c(C(c2cccs2)N2CCOCC2)sc2ncnn12 (configuration not stated) do in these assays?
Jurkat viability: 0; Ecoli tolC: -4; Fibroblast inh: 99; Ecoli WT expand: 3; H69AR inhibit: 104; HUVEC prolif 384: 110

Results for CCCc1nc2ccccc2c(C(=O)OCC(=O)Nc2ccc(S(=O)(=O)N3CCOCC3)cc2)c1CC ?
Fibroblast inh: 79; Ecoli WT expand: -6; H69AR inhibit: 5.8*; HUVEC prolif 384: 66

How did O=C(Nc1cccnc1)c1ccc(Br)s1 do in these assays?
Jurkat viability: -1; Ecoli tolC: 29; Fibroblast inh: 35*; Ecoli WT expand: 16; H69AR inhibit: 7.5*; HUVEC prolif 384: 82

How did Cc1ccccc1NS(=O)(=O)c1cc(C(N)=O)ccc1C do in these assays?
Jurkat viability: 9; Ecoli tolC: -11; Fibroblast inh: 97; Ecoli WT expand: -6; H69AR inhibit: 98; HUVEC prolif 384: 98

What do the screens show for `Cc1cc(=O)c2cc(Cl)ccc2[nH]1`?
Jurkat viability: 3; Ecoli tolC: -7; Fibroblast inh: 101; Ecoli WT expand: 13; H69AR inhibit: 67; HUVEC prolif 384: 88

How did O=C(NC1CSC/C1=N\O)c1ccccc1 (configuration not stated) do in these assays?
Jurkat viability: 2; Ecoli tolC: -23; Fibroblast inh: 99; Ecoli WT expand: -2; H69AR inhibit: 101; HUVEC prolif 384: 93

How did O=C(COc1cccc(NC(=O)c2cccc([N+](=O)[O-])c2)c1)c1ccc(Br)cc1 do in these assays?
Ecoli WT expand: -7

What do the screens show for `CCCC(=O)Nc1nc2ccc(NC(=O)c3ccc(Br)o3)cc2s1`?
Jurkat viability: -6; Ecoli tolC: 2; Fibroblast inh: 91; Ecoli WT expand: -14; H69AR inhibit: 90; HUVEC prolif 384: 59

How did CCN1C(=O)/C(=C2/Sc3ccc(OC)cc3N2C)SC1=Nc1cccc(O)c1 do in these assays?
Jurkat viability: 3; Ecoli tolC: -9; Fibroblast inh: 80; Ecoli WT expand: -2; H69AR inhibit: 24*; HUVEC prolif 384: 95

How did COc1ccccc1N1CCN(C(c2ccccc2Cl)c2nnnn2C(C)(C)C)CC1 (configuration not stated) do in these assays?
Jurkat viability: -2; Ecoli tolC: 63*; Ecoli WT expand: -11

What do the screens show for `C=C(c1ccc(OC)cc1)c1ccc(OC)cc1`?
Fibroblast inh: 95; Ecoli WT expand: -16; H69AR inhibit: 32*; HUVEC prolif 384: 83

How did CCOc1cc(CNCc2ccncc2)cc(Br)c1OCc1ccccc1F do in these assays?
Ecoli WT expand: 15

Results for Cc1ccc(NC(=O)NC2=N/C(=C(/C#N)C(=O)N3CCCC3)c3ccccc32)cc1 ?
Jurkat viability: 0; Ecoli tolC: -2; Fibroblast inh: 110; H69AR inhibit: 37*; HUVEC prolif 384: 105

Results for CCOc1ccccc1CN(Cc1ccco1)S(=O)(=O)c1ccc(-n2cnnn2)c(OC)c1 ?
Jurkat viability: 67*; Ecoli tolC: 29; Ecoli WT expand: -14
